# Measurements gathered from unrelated publications.
# Protocols differ between the studies behind these lines.
# Target: Mitogen-activated protein kinase 15 (MAPK15, Homo sapiens, UniProt Q8TD08)
# Sequence (Q8TD08 1-544, as in one of the studies): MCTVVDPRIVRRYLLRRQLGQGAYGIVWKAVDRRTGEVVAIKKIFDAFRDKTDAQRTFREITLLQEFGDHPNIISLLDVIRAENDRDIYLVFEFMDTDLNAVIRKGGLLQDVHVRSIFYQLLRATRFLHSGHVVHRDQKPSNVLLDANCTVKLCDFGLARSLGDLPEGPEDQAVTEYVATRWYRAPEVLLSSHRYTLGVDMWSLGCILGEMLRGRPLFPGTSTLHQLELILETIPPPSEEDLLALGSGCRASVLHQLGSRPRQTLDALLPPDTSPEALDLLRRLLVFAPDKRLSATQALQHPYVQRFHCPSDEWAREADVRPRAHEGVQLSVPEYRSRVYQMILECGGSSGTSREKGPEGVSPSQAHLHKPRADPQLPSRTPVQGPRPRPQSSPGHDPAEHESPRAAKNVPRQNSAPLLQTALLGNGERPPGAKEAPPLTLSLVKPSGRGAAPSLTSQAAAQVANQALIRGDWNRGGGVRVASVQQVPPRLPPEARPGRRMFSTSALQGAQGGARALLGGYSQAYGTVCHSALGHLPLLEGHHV
Structure (SMILES),observed,action,technique,tested at,quantity,result
CS(=O)(=O)c1cc(C2(NC(=O)c3cncc4c3cnn4-c3ccc(F)cc3)CC2)ccn1,cell-free assay,,competition with immobilised ligand,1 µM,remaining binding,100%
O=C(Nc1cnn(-c2csc(C(=O)NC3COC3)c2)c1)Nc1ccccc1Cl,enzyme activity,inhibitor,,5 µM,remaining activity,140%
Nc1ncnc2occ(-c3ccc(NC(=O)Nc4cc(C(F)(F)F)ccc4F)cc3)c12,cell-free assay,inhibitor,,20 µM,remaining signal,0.1%
FC(F)(F)Oc1cccc(-c2cnc3ccc(-c4ccncc4)nn23)c1,enzyme activity,inhibitor,radiometric,5 µM,activity vs control,17%
Nc1nc(Nc2ccccc2)sc1C(=O)c1c(F)cccc1F,enzyme activity,inhibitor,,10 µM,remaining activity,14%
Cc1c[nH]c2nccc(Oc3c(F)cc(Nc4cc(Cl)nc(N)n4)cc3F)c12,cell-free assay,,competition with immobilised ligand,0.1 µM,remaining binding,100%
Nc1nc(NC2CCCCC2)sc1C(=O)c1ccccc1,enzyme activity,inhibitor,,10 µM,remaining activity,18%
Nc1nc(Nc2ccc(S(N)(=O)=O)cc2)sc1C(=O)c1ccccc1[N+](=O)[O-],enzyme activity,inhibitor,,0.1 µM,inhibition,73 to 75%
Cc1nccc(COC(=O)N2C[C@@H]3[C@@H](CNC(=O)c4ccc5[nH]nnc5c4)[C@@H]3C2)n1,cell-free assay,,competition with immobilised ligand,1 µM,remaining binding,100%
O=C(Nc1cnn(-c2csc(C(=O)NC3COC3)c2)c1)Nc1c(F)cccc1Cl,enzyme activity,inhibitor,,5 µM,remaining activity,108%
CC(C)(C)c1nc(-c2cccc(NS(=O)(=O)c3c(F)cccc3F)c2F)c(-c2ccnc(N)n2)s1,enzyme activity,inhibitor,radiometric,1 µM,remaining activity,80%
FC(F)c1nc2ccccc2n1-c1nc(N2CCOCC2)nc(N2CCOCC2)n1,enzyme activity,inhibitor,,10 µM,remaining activity,92%
CCC(=N\O)/C(C)=C/c1ccc(F)cc1,cell-free assay,,competition with immobilised ligand,1 µM,remaining binding,95%
Cn1cnc(Br)c1C1=CN(c2ncnc3[nH]cnc23)CCS1,enzyme activity,inhibitor,radiometric,2 µM,inhibition,80.2%
